S1P4 agonist: S1P4 receptor agonists, primary screen, cell-based | activation, % at 4.98 µM | AID 1509, 2009 | hit rate 0.35% among 220,000 | S1P4-expressing cell line, agonist reporter assay; in the data active = activation above about 11%;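 also: 0% = DMSO vehicle and 100% = reference agonist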
S1P4 antagonist: S1P4 receptor antagonists, primary screen, cell-based | Sphingosine 1-phosphate receptor 4 (Homo sapiens), O95977 | S1P4-expressing cells, antagonist mode, reporter read-out | inhibition, % at 4.98 µM | hit rate 0.26% among 220,000 | AID 1510, 2009; in the data active = inhibition above about 29%;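 also: 0% = wells stimulated with agonist and 100% = vehicle wells without agonist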
NPY-Y1 PAM-ag: NPY-Y1 receptor potentiators or agonists, primary screen, cell-based; activation, % at 3.6 µM; NPY-Y1 expressing cells, potentiator/agonist activation; Neuropeptide Y receptor type 1 (Homo sapiens), P25929; hit rate 0.37% among 220,000; in the data active = activation above about 33%, passing the limit was not always enough;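 also: cells stimulated with NPY at EC10 then isoproterenol at EC100; 0% = low agonist plus stimulus and 100% = saturating agonist plus stimulus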
Target sequence (P25929 whole entry, looked up): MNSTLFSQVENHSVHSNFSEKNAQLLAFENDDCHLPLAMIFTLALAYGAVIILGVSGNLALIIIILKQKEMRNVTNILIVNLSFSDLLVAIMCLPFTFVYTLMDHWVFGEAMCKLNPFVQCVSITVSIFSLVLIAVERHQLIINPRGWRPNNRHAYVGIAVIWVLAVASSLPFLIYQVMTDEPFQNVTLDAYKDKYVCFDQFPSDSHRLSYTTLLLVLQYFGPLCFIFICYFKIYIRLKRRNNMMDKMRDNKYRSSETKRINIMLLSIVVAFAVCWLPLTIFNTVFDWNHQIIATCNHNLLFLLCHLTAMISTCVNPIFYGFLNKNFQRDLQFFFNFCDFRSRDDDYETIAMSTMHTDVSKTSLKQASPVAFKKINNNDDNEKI
NPY Y1 blocker: NPY-Y1 receptor antagonists, primary screen, cell-based | Neuropeptide Y receptor type 1 (Homo sapiens), P25929 | HEK293-CNG Y1 cells, membrane potential fluorescence; NPY at EC95, then isoproterenol | inhibition, % at 3.6 µM | hit rate 1% among 200,000;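 active = inhibition above the campaign mean inhibition of all tested compounds plus 3 SD, cut at about 20% in these data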;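 also: 0% = DMSO wells given NPY plus isoproterenol and 100% = isoproterenol alone without NPY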
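System: HEK293 cells with Y1 receptor plus CNG channel / Probe or stimulus: NPY 25 nM then isoproterenol 1 µM plus Ro 20-1724 25 µM / Compound: one concentration, 3.6 µM, in 0.4% DMSO / Schedule: compound incubation 1 h at room temperature, readout 45 min post-stimulation / Measured by: membrane potential fluorescence / Read-out: % inhibition of NPY effect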
NPY-Y2 PAM-ag: NPY-Y2 potentiators or agonists, primary screen, cell-based | hit rate 0.45% among 220,000 | Neuropeptide Y receptor type 2 (Homo sapiens), P49146 | activation, % at 3.6 µM | cells expressing NPY-Y2, potentiator/agonist read-out | AID 1359, 2008; in the data active = activation above about 27%;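 also: cells stimulated with NPY near EC25 plus isoproterenol at EC100; 0% = vehicle plus submaximal agonist and 100% = vehicle plus saturating agonist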
NPY Y2 blocker: NPY-Y2 receptor antagonists, primary screen, cell-based; NPY-Y2 expressing cells, antagonist mode; inhibition, % at 2.7 µM; hit rate 0.99% among 140,000; AID 793, 2007;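 also: 0% = vehicle with agonist challenge and 100% = reference antagonist with challenge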
NPY1 antag conf: NPY-Y1 receptor antagonists, retest of hits, confirmation, HEK293-CNG cells, membrane potential fluorescence, triplicate; shares compounds with NPY Y1 blocker; cAMP; NPY challenge against isoproterenol-raised cAMP; inhibition, % at 3.6 µM; hit rate 21% among 1,200; in the data active = inhibition above about 20%;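 also: 0% = vehicle with agonist plus stimulus and 100% = stimulus alone without agonist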
NPY-Y2 antag ct: NPY-Y2 receptor antagonists, selectivity check, confirmation, counter-screen for NPY-Y1 antagonist project, HEK293-CNG cells, membrane potential fluorescence, triplicate. hit rate 28% among 1,200. inhibition, % at 3.6 µM. antagonism; cells given NPY, then isoproterenol. shares compounds with NPY Y1 blocker;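 also: 0% = DMSO with agonist challenge and 100% = reference antagonist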
Starred values were filed as active, the others as inactive; . = no result given. Most compounds without a hit are left out; they make up all but 2.4% or so of the library. Rule as the data show it, unless noted: active = inhibition above about 17%; inactive = the rest.

SMILES	S1P4 agonist	S1P4 antagonist	NPY-Y1 PAM-ag	NPY Y1 blocker	NPY-Y2 PAM-ag	NPY Y2 blocker	NPY1 antag conf	NPY-Y2 antag ct
CCCCN1C(=S)NC[C@@H]1Cc1ccccc1	2.2	-20.7	12.2	-1.1	-9.6	.	.	.
Cc1ccccc1CSc1ccc2nnc(-c3ccccn3)n2n1	0.1	6.5	5.1	-2.9	3.8	.	.	.
CC(C)(C)NC(=O)c1oc2ccccc2c1COc1ccccc1	-0.4	-0.3	-46.9	28.0*	-7.2	13.3	26.4*	13.6
CCOC(=O)c1c(NC(=O)CN2CCN(C)CC2)sc(C(=O)Nc2ccccc2)c1C	-0.6	-2.8	-42.7	26.7*	-23.2	.	13.9	13.3
O=C(c1ccco1)N(CCC(c1ccccc1)c1ccco1)Cc1ccc(F)cc1 (configuration not stated)	-0.8	15.7	-21.1	24.7*	-44.2	5.8	13.4	12.6
O=C(NCCN1CCOCC1)c1cc(-c2ccco2)on1	0.9	-40.9	4.4	20.6*	5.4	6.0	-1.3	0.2
CCOC(=O)CSc1nc(-c2ccccc2)nc2ccc(F)cc12	0.3	7.4	-13.2	23.2*	-16.3	13.3	9.8	10.4
Cc1ccccc1NC(=O)COC(=O)c1ccc(S(C)(=O)=O)c([N+](=O)[O-])c1	-1.7	13.1	18.5	-5.2	21.8	.	.	.
CCCCn1c2c(c(=N)c3c1CCC3)CCC2	1.1	2.0	9.5	3.8	14.8	3.8	.	.
OC(CNCCc1ccc(C(F)(F)F)cc1)COc1ccc2ccccc2c1 (configuration not stated)	1.1	-21.0	-31.7	3.3	-10.8	12.4	.	.
CC1=CC(C)(C)N(C(=O)CSc2nnc(C)s2)c2ccc(C)cc21	-0.2	-6.8	17.4	-1.4	2.1	1.6	.	.
COc1ccc(CC(=O)Nc2nc3ccccc3[nH]2)cc1	-0.3	-42.6	6.6	.	-6.4	.	.	.
N#CC1=C(Nc2ccccc2)SC=C(c2ccc(Cl)c(Cl)c2)N=C1N1CCOCC1	0.2	9.4	-26.1	24.7*	-2.4	8.8	8.1	13.6
CN(C)S(=O)(=O)c1cc(NC(=O)CN2CCCc3ccccc32)ccc1Cl	1.6	-3.9	18.6	71.2*	7.6	.	0.7	2.8
Cc1ccc(C(=O)Nc2ccccc2-c2ccccc2)cc1S(=O)(=O)Nc1cccc(C)c1C	0.7	-1.7	-4.4	3.7	-24.5	15.4	.	.
C=CCc1c(C)nc2c(C)cccc2c1SC(=N)N	0.8	10.7	-5.9	.	-3.5	.	.	.
O=C(CSc1ccc(F)cc1)NC(=O)NCc1ccccc1	-1.1	-19.1	-3.9	10.2	-10.3	.	.	.
CCN(CC)CCn1c(=N)n(CC(O)COc2ccccc2)c2ccccc21 (configuration not stated)	-0.9	14.3	-44.4	.	-43.7	.	.	.
Cc1ccc(Cn2ccc(=O)c(Cc3c(Cl)cccc3Cl)c2C)cc1	2.5	-25.2	3.0	8.6	1.9	11.2	.	.
Cc1ccc(N2CC(=O)N(NC(=O)c3sc4nc(C)cc(C)c4c3N)CC2=O)cc1	-1.8	2.0	-14.7	.	2.5	.	.	.
Cc1nn(S(=O)(=O)c2ccccc2)c(C)c1Sc1ccc([N+](=O)[O-])cc1	-0.8	3.3	-3.7	24.2*	7.0	7.2	5.7	3.9
COc1ccc(CCNS(=O)(=O)c2ccc(OC)cc2)cc1	-0.4	-10.9	-8.4	22.9*	-28.6	7.8	10.3	7.2
NC(=O)CC[C@@H]1NC(=O)[C@@H]2CCCN2C(=O)c2cc([N+](=O)[O-])cc(I)c2NCCC[C@@H](C(N)=O)NC1=O	1.1	0.6	-11.4	-5.0	17.2	-2.7	.	.
OCCNCc1cc(Br)ccc1OCc1ccc(Cl)cc1	-0.2	-1.0	-8.2	23.6*	-5.0	12.1	7.6	13.2
Cc1ccc(C)c(N2CCN(CCCNC(=O)Cn3cccc3C(=O)c3ccccc3C)CC2)c1	-1.7	14.7	-38.6	18.5	-20.7	.	.	.
SMILES	S1P4 agonist	S1P4 antagonist	NPY-Y1 PAM-ag	NPY Y1 blocker	NPY-Y2 PAM-ag	NPY Y2 blocker	NPY1 antag conf	NPY-Y2 antag ct
CN(CCC#N)C(=S)NC(=O)c1ccc(S(=O)(=O)N2CCOCC2)cc1	-0.2	-15.3	9.9	45.8*	3.8	.	0.1	0.0
CCc1ccc(C(=O)Cn2ncc(Cl)c(Cl)c2=O)cc1	0.5	11.9	6.0	-0.5	8.6	3.3	.	.
COc1cc2c(cc1OC)C(C)N(C(=O)c1sc(-c3cnccn3)nc1C)CC2 (configuration not stated)	-0.3	3.1	-12.8	.	-31.0	.	.	.
O=C(CSCc1ccc(Cl)cc1)NCc1ccc2c(c1)OCO2	-0.3	-3.5	-9.3	9.4	-23.0	7.3	.	.
O=C(Nc1cccc(C(F)(F)F)c1)/C(=C/c1ccco1)NC(=O)c1cccs1	2.0	-0.4	9.4	89.8*	-4.7	1.0	-1.3	-2.0
CCCOC(=O)C(C)n1c(-c2ccccc2)nc2ccccc2c1=O (configuration not stated)	-0.3	21.0	-57.5	32.7*	-66.4	14.4	13.1	11.0
O=C(COc1ccccc1Cl)c1ccc2c(c1)CCCC2	-1.9	14.7	-52.0	20.7*	-19.7	5.5	10.6	8.6
CCCCCCCCCC[n+]1cccc2c3ccccc3ccc21	1.5	-8.9	-11.0	49.8*	-6.3	.	47.5*	37.4*
CCC(c1nnnn1C(C)(C)C)N1CCN(c2cc(Cl)ccc2C)CC1 (configuration not stated)	0.2	-4.5	-18.0	24.7*	-24.2	10.5	13.7	14.3
C/C=C(/C)C(=O)O[C@@H]1c2c(ccc3ccc(=O)oc23)OC(C)(C)[C@@H]1OC(=O)/C(C)=C\C	-0.2	21.2	-24.7	30.7*	-4.3	15.9	16.9	7.6
COc1cccc(C2CC(c3ccccc3Cl)Nc3ncnn32)c1 (configuration not stated)	-0.3	6.0	4.7	-1.6	10.1	2.6	.	.
CC(=O)NN1C(=O)c2ccccc2NC1c1ccoc1 (configuration not stated)	-0.3	0.6	0.4	2.2	-0.3	.	.	.
